From PubChem BioAssay
The source made the active and inactive calls.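 The calls were made as follows, unless noted: active = visual image review flags a hit and inhibition of aggregation exceeds 20%; inconclusive = visual hit but inhibition at or below 20%; inactive = no hit on visual image review.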

Columns and labels:
[1] = inhibitors of TNFa-induced NFkB p65 translocation, primary screen, imaging, HUVEC, MLSMR starter and 10KST1 sets (AID 438;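 active = inhibition above 20% together with a positive visual image hit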;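 also: compound added about 3h40 before a 20 min TNFalpha stimulation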;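 as to inhibition: signal is the nuclear over cytoplasmic p65 intensity ratio per well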); details: HUVEC TNFa-induced p65 nuclear translocation; cell count: measured here: nuclei count (cytotoxicity indicator), at 2.08 µM; inhibition: at 2 µM, stronger effect = higher value, 0% TNFa-plus-vehicle, 100% no-TNFa wells
[2] = reduction of polyQ htt aggregates in cells – imaging, exon1htt(103Q)mCFP cells, high-content imaging, primary screen (AID 483); details: exon1htt(103Q)mCFP cell line, aggregate imaging, at 2 µM; inhibition of aggregation: stronger effect = higher value; nuclei count: measured here: cell count, toxicity;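 also: compound exposure lasted 3 days before fixation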;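 as to nuclei count: percent of the per-plate median nuclei count of sample wells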
[3] = endothelial E-selectin expression blockers – imaging, HUVEC, immunofluorescence, MLSMR starter and 10KST1 sets, primary screen (AID 487;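 active = visually confirmed hit in the image check and inhibition above 20%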;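 as to inhibition: signal is fraction of cell area covered by stained E-selectin grains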;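 as to nuclei count: 100% = median nuclei count of all wells on the same plate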); details: HUVEC TNFalpha-induced E-selectin immunofluorescence imaging, at 2 µM; inhibition: stronger effect = higher value; nuclei count: measured here: cell number, toxicity
[4] = target: Voltage-gated potassium channel subunit beta-2 (Rattus norvegicus) (UniProt P62483); assay: inhibitors of rat Kvbeta2 reductase activity – biochemical, NADPH fluorescence, primary screen (AID 622;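 active = fluorescence slope higher than the sample average by over 3 SD, cut at about -0.22 in these data, passing the limit was not always enough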;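 also: slope of raw intensity against log time taken from 70 to 1610 s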); details: recombinant KvBeta, 4-cyanobenzaldehyde reduction, at 10 µM, stronger effect = higher value
Sequence of Voltage-gated potassium channel subunit beta-2 (Rattus norvegicus) (P62483 whole entry, looked up): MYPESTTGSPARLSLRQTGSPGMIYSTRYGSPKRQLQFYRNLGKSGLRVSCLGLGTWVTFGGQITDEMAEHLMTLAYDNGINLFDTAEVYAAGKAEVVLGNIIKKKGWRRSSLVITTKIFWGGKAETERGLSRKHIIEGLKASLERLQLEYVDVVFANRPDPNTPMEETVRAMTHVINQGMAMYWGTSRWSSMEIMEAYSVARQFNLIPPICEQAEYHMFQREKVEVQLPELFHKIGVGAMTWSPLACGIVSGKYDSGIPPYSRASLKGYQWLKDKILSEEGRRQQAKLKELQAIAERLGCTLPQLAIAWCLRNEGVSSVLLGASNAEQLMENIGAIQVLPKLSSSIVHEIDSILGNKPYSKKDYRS

[5] = target: Voltage-gated potassium channel subunit beta-2 (Rattus norvegicus) (UniProt P62483); assay: enhancers of rat Kvbeta2 NADPH turnover – biochemical, NADPH fluorescence, primary screen (AID 623;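 active = NADPH fluorescence slope more negative than the mean of all samples by about 3 SD, 99.7% confidence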;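 also: fluorescence intensity change per second fitted from 20 to 320 s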); details: Recombinant KvBeta, NADPH fluorescence decrease slope, 10 min; at 10 µM; stronger effect = lower value
[6] = target: Muscarinic acetylcholine receptor M4 (Homo sapiens) (UniProt P08173); assay: M4-linked GIRK flux change, two-sided – cell-based, HEK293 M4/GIRK, thallium flux, BTC-AM, M4 allosteric agonist project, primary screen (AID 625;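 active = fluorescence slope after compound addition differing from the mean of all tested samples at 99.7% confidence, mostly higher but some lower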;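 also: thallium influx through GIRK channels coupled to M4 in HEK293 cells with BTC-AM dye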); details: at 10 µM, actives lie on both sides
Sequence of Muscarinic acetylcholine receptor M4 (Homo sapiens) (P08173 whole entry, looked up): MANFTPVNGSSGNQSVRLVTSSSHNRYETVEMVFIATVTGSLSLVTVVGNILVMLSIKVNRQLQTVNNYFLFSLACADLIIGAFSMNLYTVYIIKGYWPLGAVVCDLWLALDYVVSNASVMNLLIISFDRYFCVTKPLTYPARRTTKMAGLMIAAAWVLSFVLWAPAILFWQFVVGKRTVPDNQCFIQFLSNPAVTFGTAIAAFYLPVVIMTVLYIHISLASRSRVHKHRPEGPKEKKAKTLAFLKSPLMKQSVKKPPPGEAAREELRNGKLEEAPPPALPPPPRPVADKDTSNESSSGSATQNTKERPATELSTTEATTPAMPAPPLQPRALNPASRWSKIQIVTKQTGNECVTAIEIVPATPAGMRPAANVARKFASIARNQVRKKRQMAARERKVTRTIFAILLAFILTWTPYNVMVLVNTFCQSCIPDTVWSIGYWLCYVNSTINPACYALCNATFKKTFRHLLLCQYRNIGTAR
How it was run: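 Material: HEK293 cells with M4 receptor and GIRK channels; Times: cells overnight at 37 °C, BTC-AM loading 1 h, reads 2 min total; Technique: kinetic BTC-AM fluorescence sampled at 1 Hz, 10 s pre-addition baseline; Read-out basis: slope over 15–24 s of trace normalized to starting intensity; Controls: carbachol positive, DMSO negative.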

[7] = blockers of RIG-like receptor reporter activation – cell-based, Sendai virus stimulus, luciferase, 10K MLSCN set, TLR/RLR signaling modifier project, primary screen (AID 602276;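 active = inhibition at or above 50% at 10 µM; inactive = inhibition below 50%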;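 also: firefly luciferase from ISG56 promoter only with Renilla not read in this screen; 0% = Sendai virus plus DMSO and 100% = medium plus DMSO without virus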); details: HEK293 RL24 IRF3 luciferase reporter, at 10 µM, stronger effect = higher value
[8] = TLR3 IRF3 reporter activation blockers – cell-based, poly I:C stimulus, luciferase, 10K MLSCN set, primary screen (AID 602277;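 active = inhibition of the reporter signal at or above 50%; inactive = inhibition below 50%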); details: HEK293-TLR3 RL24 IRF3 luciferase reporter, at 10 µM, stronger effect = higher value

Row | SMILES | cell count [1] | inhibition [1] | inhibition of aggregation [2] | nuclei count [2] | inhibition [3] | nuclei count [3] | fluorescence slope [4] | NADPH fluorescence slope [5] | fluorescence slope [6] | inhibition [7] | inhibition [8]
1 | O=C(Cc1nn[nH]n1)NCCC1=CCCCC1 | 402 | 1.7% (inactive) | 2.5% (inactive) | 99.7% | -1.4% (inactive) | 113% | -0.567 (inactive) | -8.7e-06 (inactive) | 0.00606 (inactive) | 5.61% (inactive) | 18% (inactive)
2 | Cc1ccc(N2CC(C(=O)Nc3nnc(C)s3)CC2=O)cc1 (stereo not drawn) | 622 | 0% (inactive) | -10.8% (inactive) | 95.6% | 21.8% (inactive) | 103% | -0.542 (inactive) | -3e-05 (inactive) | 0.00498 (inactive) | 18.6% (inactive) | 14.5% (inactive)
3 | COc1ccc(C2=NOC(C(=O)NCc3ccc(F)cc3)C2)cc1OC (stereo not drawn) | 601 | 14.3% (inactive) | -82.4% (inactive) | 2.5% | -172% (inactive) | 99.1% | -0.493 (inactive) | 4.2e-05 (inactive) | 0.00618 (inactive) | 22.8% (inactive) | 82.8% (active)
4 | O=C(c1cc(-c2ccco2)nn1-c1cccc(Cl)c1)N1CCCCC1 | 502 | -4.7% (inactive) | -5.1% (inactive) | 91% | 1.9% (inactive) | 100% | -0.588 (inactive) | -1.4e-05 (inactive) | 0.0049 (inactive) | 22.9% (inactive) | 36.1% (inactive)
5 | Cc1ccc(-n2nc(C(=O)N3CCN(C)CC3)c3c4ccccc4n(C)c3c2=O)cc1 | 264 | 5.9% (inactive) | -10.3% (inactive) | 90.9% | -38.3% (inactive) | 119% | -0.523 (inactive) | -2e-05 (inactive) | 0.00583 (inactive) | 19.7% (inactive) | 35.7% (inactive)
6 | COC(=O)c1[nH]c2cc(OC)ccc2c1NC(=O)CN1CCOCC1 | 346 | 1.4% (inactive) | -17.1% (inactive) | 105% | -117% (inactive) | 117% | -0.535 (inactive) | -1.7e-05 (inactive) | 0.00517 (inactive) | 13.1% (inactive) | 7.58% (inactive)
7 | COc1ccc2cc(C#N)c(NC(C)C)nc2c1 | 481 | 3.6% (inactive) | -25.6% (inactive) | 96.4% | -23.1% (inactive) | 108% | -0.495 (inactive) | -0.000141 (inactive) | 0.00581 (inactive) | 8% (inactive) | 23% (inactive)
8 | Cc1cccn2c(=O)c3cc(C#N)c(=NC(=O)c4ccncc4)n(Cc4ccco4)c3nc12 | 386 | -1% (inactive) | 5% (inactive) | 99.9% | -36.9% (inactive) | 114% | -0.535 (inactive) | -1.2e-05 (inactive) | 0.00818 (inactive) | 10.3% (inactive) | 19.4% (inactive)
9 | COc1ccc(CC(=O)Nc2ccc(-c3nnc(-c4ccc(C)cc4)o3)cc2)cc1 | 411 | 0.5% (inactive) | -17.7% (inactive) | 102% | -101% (inactive) | 109% | -0.454 (inactive) | -9.3e-06 (inactive) | 0.0071 (inactive) | 8.75% (inactive) | 18.4% (inactive)
10 | O=C(CN1C(=O)COc2ccccc21)NCCN1CCc2ccccc2C1 | 681 | 7.3% (inactive) | 30.2% (inactive) | 95% | -2.1% (inactive) | 92.7% | -0.573 (inactive) | -5.4e-05 (inactive) | 0.00634 (inactive) | 12.1% (inactive) | 26.1% (inactive)
11 | COc1ccc(Cc2nn3c(-c4cc(OC)c(OC)c(OC)c4)nnc3s2)cc1 | 552 | 7.6% (inactive) | 17.4% (inactive) | 95.1% | 20.8% (inactive) | 103% | -0.254 (inactive) | -2.7e-05 (inactive) | 0.00585 (inactive) | 14.7% (inactive) | -1.58% (inactive)
12 | CC1(C)CC(=O)c2cnc(NCc3ccco3)nc2C1 | 480 | 7.7% (inactive) | -7.2% (inactive) | 96.1% | -165% (inactive) | 150% | -0.407 (inactive) | -1.8e-05 (inactive) | 0.00659 (inactive) | -11.5% (inactive) | -26.2% (inactive)
13 | Cc1cccc(NCc2ccccc2O)c1 | 454 | 4.9% (inactive) | 1.3% (inactive) | 94.5% | 10.3% (inactive) | 104% | -0.55 (inactive) | -2.3e-05 (inactive) | 0.00568 (inactive) | 10.1% (inactive) | 3.99% (inactive)
14 | CN1CCN(S(=O)(=O)c2ccc(Sc3nnc(-c4cccs4)n3-c3ccccc3)nc2)CC1 | 603 | -11% (inactive) | -9% (inactive) | 104% | -140% (inactive) | 142% | -0.245 (inactive) | -2e-05 (inactive) | 0.00549 (inactive) | 1.81% (inactive) | 4.54% (inactive)
15 | COc1ccc(C(=O)Nc2ccc(S(=O)(=O)Nc3nccnc3OC)cc2)cc1OC | 459 | 8.1% (inactive) | 4.1% (inactive) | 101% | -126% (inactive) | 123% | -0.601 (inactive) | 6.9e-06 (inactive) | 0.0057 (inactive) | 21.5% (inactive) | 34.3% (inactive)
16 | CC(C)(C)C(=O)Cn1c(=N)n(Cc2ccccc2)c2ccccc21 | 394 | 6.1% (inactive) | 8.9% (inactive) | 99.1% | 20.9% (inactive) | 96% | -0.409 (inactive) | 4.3e-05 (inactive) | 0.00407 (inactive) | 20% (inactive) | 17.2% (inactive)
17 | CN(C)C=Nc1nonc1N | 429 | 9% (inactive) | -2% (inactive) | 105% | 24.6% (inactive) | 99.3% | -0.584 (inactive) | -7.3e-05 (inactive) | 0.00382 (inactive) | 18% (inactive) | 21% (inactive)
18 | O=C(CSc1nc2ccccc2c(=O)n1CCC(=O)N1CCCCC1)NCc1ccccc1 | 495 | -7.5% (inactive) | 1% (inactive) | 103% | 16.9% (inactive) | 101% | -0.507 (inactive) | 1.6e-05 (inactive) | 0.00538 (inactive) | 17.4% (inactive) | 24.1% (inactive)
19 | COc1ccccc1C1C(C(C)=O)=C(O)C(=O)N1CCc1ccccc1 (stereo not drawn) | 373 | 9.5% (inactive) | -6.3% (inactive) | 105% | -33.5% (inactive) | 103% | -0.549 (inactive) | -3.7e-05 (inactive) | 0.00483 (inactive) | 10.7% (inactive) | 18.1% (inactive)
20 | COc1cc(CNc2ccc(N3CCOCC3)c(C(=O)O)c2)ccc1OCC(N)=O | 362 | -2.2% (inactive) | -15.5% (inactive) | 99.3% | 26.6% (inactive) | 98.6% | -0.343 (inactive) | 0.000117 (inactive) | 0.00665 (inactive) | 5.32% (inactive) | 9.86% (inactive)
21 | O=C(c1cn(-c2ccccc2)nc1-c1cccs1)N1CCN(c2ccccn2)CC1 | 465 | -10.8% (inactive) | 11.5% (inactive) | 84.1% | -83% (inactive) | 150% | -0.421 (inactive) | 4e-05 (inactive) | 0.00586 (inactive) | 6.18% (inactive) | -18.9% (inactive)
22 | c1ccc(CCc2nn3c(Cn4cnc5ccccc54)nnc3s2)cc1 | 598 | -3.3% (inactive) | -18% (inactive) | 100% | -29.5% (inactive) | 97.5% | -0.53 (inactive) | 2.5e-05 (inactive) | 0.00554 (inactive) | 14.9% (inactive) | -3.65% (inactive)
23 | COc1cc2c(cc1OC)CN(Cc1nc3ccsc3c(=O)[nH]1)CC2 | 335 | -6.2% (inactive) | 26.3% (inactive) | 93% | -5.2% (inactive) | 110% | -0.579 (inactive) | -3.9e-05 (inactive) | 0.0061 (inactive) | 24.1% (inactive) | 41.1% (inactive)
24 | Cc1cc(Cl)ccc1OCCCC(=O)N1CCOCC1 | 571 | -1.5% (inactive) | -0.1% (inactive) | 94.9% | -29.2% (inactive) | 112% | -0.503 (inactive) | -0.000205 (inactive) | 0.00464 (inactive) | -29.3% (inactive) | -72.8% (inactive)
25 | CCOC(=O)c1c(NC(=O)CSc2nnc(-c3cccnc3)o2)sc(C)c1C | 431 | -13.1% (inactive) | 24.3% (inactive) | 73.6% | -15% (inactive) | 98.1% | -0.484 (inactive) | 4.4e-06 (inactive) | 0.00591 (inactive) | 3.63% (inactive) | 16.6% (inactive)
26 | CCCn1cnc2c(c1=O)c1nc3ccccc3nc1n2Cc1ccccc1OC | 499 | -7.5% (inactive) | 4.9% (inactive) | 95% | -68.4% (inactive) | 130% | -0.483 (inactive) | -1.8e-05 (inactive) | 0.00653 (inactive) | -9.22% (inactive) | 101% (active)
27 | Cc1ccccc1-c1nc(CN2CCC(C(=O)NCc3cccnc3)CC2)c(C)o1 | 349 | -2.3% (inactive) | -3.7% (inactive) | 103% | -149% (inactive) | 119% | -0.476 (inactive) | -0.000229 (inactive) | 0.00551 (inactive) | 7.42% (inactive) | 17.2% (inactive)
28 | N#Cc1nc(-c2ccc(Cl)cc2)oc1NCCc1ccccn1 | 238 | 18.4% (inactive) | -7.2% (inactive) | 107% | -40.5% (inactive) | 97.9% | -0.59 (inactive) | -2.8e-06 (inactive) | 0.00656 (inactive) | 24.4% (inactive) | -35% (inactive)
